Assay outcomes as filed in PubChem BioAssay.
NRP1-CendR mod: modulators of CendR peptide binding to human neuropilin-1 | 360,000 compounds, 0.85% hits | FAM-RPARPAR peptide binding to NRP-1, fluorescence polarization | inhibition, % at 25 µM | O14786;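 active = inhibition or corrected inhibition above about 18%, plus a signal ratio from 0.5 to 1.5, limit read from the data, passing the limit was not always enough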
DAGLB inh: blocks human DAGLB lipase activity | Q8NCG7 | HEK293T DAGLB membrane lysate, EnzChek fluorogenic substrate | inhibition, % at 5.17 µM | 340,000 compounds, 0.059% hits; in the data active = inhibition above about 34%;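 note: 0% = enzyme with vehicle and 100% = wells lacking enzyme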
Target sequence (Q8NCG7 whole entry, looked up): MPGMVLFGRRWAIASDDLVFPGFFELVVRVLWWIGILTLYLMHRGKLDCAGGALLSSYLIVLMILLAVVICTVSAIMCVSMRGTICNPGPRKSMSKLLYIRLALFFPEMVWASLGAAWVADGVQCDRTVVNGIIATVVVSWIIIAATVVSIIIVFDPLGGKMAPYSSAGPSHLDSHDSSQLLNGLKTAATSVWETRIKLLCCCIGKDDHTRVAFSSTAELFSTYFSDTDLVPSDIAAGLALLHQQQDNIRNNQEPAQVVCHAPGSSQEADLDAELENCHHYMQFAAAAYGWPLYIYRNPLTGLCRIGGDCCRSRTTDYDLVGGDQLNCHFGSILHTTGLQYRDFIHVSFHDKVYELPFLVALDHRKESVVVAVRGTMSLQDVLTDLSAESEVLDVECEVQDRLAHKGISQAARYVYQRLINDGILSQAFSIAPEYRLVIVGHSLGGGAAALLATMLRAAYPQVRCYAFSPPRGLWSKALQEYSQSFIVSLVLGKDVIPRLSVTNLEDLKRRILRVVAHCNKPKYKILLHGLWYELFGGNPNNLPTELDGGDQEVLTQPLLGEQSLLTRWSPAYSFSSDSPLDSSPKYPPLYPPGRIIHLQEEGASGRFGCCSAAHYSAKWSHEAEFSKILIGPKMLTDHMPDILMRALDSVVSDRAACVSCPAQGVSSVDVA
CTSL1 counter: cathepsin L1 inhibition, PFM18AAP counter-screen; recombinant F. hepatica cathepsin L1, Z-Leu-Arg-MCA fluorescence; inhibition, % at 5.96 µM; 300,000 compounds, 0.49% hits;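 active = inhibition above the mean of all tested compounds plus 3 SD, set per screening campaign, cut at about 17% in these data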;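 note: 0% = plate median of test compound wells and 100% = 1 µM Z-Phe-Ala-diazomethylketone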
MT1-MMP act inh: MT1-MMP (human) activation inhibition; P50281; HT1080 RFP-PRO-GFP cells, GFP/RFP ratio fluorescence, overnight; percent of plate control window, DMSO zero; 360,000 compounds, 0.061% hits; GFP/RFP ratio change, % at 20 µM;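 active = GFP/RFP ratio change of at least 30% with cell ATP level not reduced by more than half and red fluorescence within 50% of control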
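Assay system: HT1080 RFP-PRO-GFP cells | Dosing: 20 µM single dose, 1% DMSO | Incubation: Cells overnight before dosing, compound overnight, 37 °C, 5% CO2 | Evaluation: GFP/RFP fluorescence ratio | Control set: DMSO-only wells and HT1080 RFP-L50D-GFP cell wells as references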
UCH37 DUB inh: inhibitors of human deubiquitinating enzyme UCH37. inhibition, % (concentration not given with the values). Q9Y5K5. 330,000 compounds, 0.33% hits. purified proteasome/UCH37, Ub-AMC cleavage fluorescence;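 active = mean inhibition over replicate wells above about 20%, limit read from the data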;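 note: 0% = compound-free wells with enzyme and 100% = wells lacking proteasome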
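Signal – fluorescence, ex 355 nm, em 460 nm · System – Proteasome-bound UCH37 · Input – 0.15 nM proteasome as dispensed · Timing – 30 min preincubation with enzyme, 25 min cleavage at room temperature · Read-out basis – percent inhibition of cleavage signal versus uninhibited and no-proteasome wells · Medium – Tris-HCl pH 7.4 with ATP-MgCl2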
UCH37 reconfirm: reconfirmed inhibitor of human deubiquitinase UCH37; shares compounds with UCH37 DUB inh; Proteasome-bound UCH37, Ub-AMC cleavage fluorescence; inhibition, % at 20 µM; 480 compounds, 27% hits;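 active = average inhibition over replicates above about 50%, so the earlier screening hit is confirmed, limit read from the data; inactive = the rest, counted as false positives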;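 note: based on cleavage rate fitted by regression over a 30 min kinetic read; 0% = proteasome plus Ub-AMC and 100% = Ub-AMC without proteasome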
* marks the source's active call; other numbers are inactive results; . = not tested or not shown; ! = not confirmed by another sample. Rows were chosen to be rich in hits. Some 1.5% of all compounds tested hit in one or more screens of this group.

SMILES | NRP1-CendR mod | DAGLB inh | CTSL1 counter | MT1-MMP act inh | UCH37 DUB inh | UCH37 reconfirm
CC(=NNC(=O)CC1C(=O)NN=C1C)c1cccs1 (stereo not drawn) | . | . | . | . | 6 | .
CCOc1cccc(C=NN=Cc2cccc(OCC)c2O)c1O | . | . | . | . | 10 | .
Nc1nnc(-c2cccc(F)c2)s1 | 14 | 1 | 4 | 2 | -1 | .
O=C(O)C(c1ccccc1)N1C(=O)/C(=C\c2ccc(-c3ccccc3Cl)o2)SC1=S (stereo not drawn) | -159 | 10 | 4 | -21 | 38* | 100*
CC(=O)N(C1=C(N)C(=O)c2ccccc2C1=O)c1ccccc1 | 9 | 9 | 30* | -2 | 37* | 49
O=C(O)CC1S/C(=N/N=Cc2ccc(-c3ccc(Cl)cc3[N+](=O)[O-])o2)NC1=O (stereo not drawn) | . | . | . | . | 28* | 17
CC(=O)Nc1ccc(Sc2ccc([N+](=O)[O-])o2)cc1 | -20 | 1 | . | -10 | 28* | 26
NC(=O)c1ccc(N=Nc2c(O)c3ccccc3[nH]c2=O)cc1 | . | . | 3 | . | . | .
O=C(Nc1ccccc1C(=O)NN=Cc1ccco1)c1ccccc1Cl | . | . | . | . | 6 | .
O=C(NNc1c2ccccc2nc2ccccc12)c1ccc(O)cc1 | -25 | 21 | 0 | 27 | 4 | .
COc1ccc2nc(C)cc(Nc3ccc(C(=O)O)cc3)c2c1 | 6 | -4 | 2 | 1 | 7 | .
O=C(NC(=S)Nc1ccc(O)cc1)C1CCCC1 | -4 | -1 | . | 1 | 3 | .
Cc1ccc(C(=O)c2ccccc2C(=O)OCC(=O)NCCc2ccc(Cl)cc2Cl)cc1 | 9 | -7 | 0 | -4 | 1 | .
CCCNC(=O)c1ccc2c(=O)c(O)c(-c3ccc(F)cc3)[nH]c2c1 | 0 | 6 | 3 | 5 | -27 | .
COc1cc(OC)c([N+](=O)[O-])cc1C=NNC(=O)c1ccncc1 | . | . | . | . | 44* | 15
COc1cc(/C=C(\NC(=O)c2ccccc2)C(=O)Nc2cccc(O)c2)c([N+](=O)[O-])cc1OC | 1 | -1 | 4 | 19 | 51* | 5
CN(C)c1ccc(C(C(=O)NC2CCCCC2)N(Cc2ccco2)C(=O)c2snc(C(N)=O)c2N)cc1 (stereo not drawn) | 17 | 7 | -3 | -16 | 68* | -21
Cn1c(Cc2nc3ccccc3n2C)nc2ccccc21 | 1 | 0 | -1 | 4 | 42* | 15
Cc1ccc(C(=O)NNc2cc(N3CCCC3)nc(N3CCCC3)n2)cc1 | . | . | 0 | . | 49* | 50*
COC(=O)CCC(=O)OC1(C)C(=O)C2=CN(Cc3ccc(OC)cc3)C(c3ccc(OC)cc3)=CC2=C(Br)C1=O (stereo not drawn) | -31 | 8 | -6 | 3 | 1 | .
CC(=NNc1ccccc1)C(=NO)C(=O)Nc1ccccc1 | . | . | . | . | 5 | .
COc1ccc(C=NNC(=O)Cn2nc(C)c([N+](=O)[O-])c2C)cc1 | . | . | . | . | 1 | .
CCC(CNc1cc(OC)cc2cccnc12)NC1CCCCC1 (stereo not drawn) | 8 | 0 | 86* | 1 | 37* | 54*
N#CC1=C(N)NC(SCC(=O)Nc2ccccc2)=C(C#N)C12CCCC2 | -20 | 0 | 0 | 1 | 38* | 34
O=C(O)CC1SC(=NN=C2C(=O)Nc3ccccc32)N(c2ccc(O)cc2)C1=O (stereo not drawn) | . | . | . | . | 11 | .
SMILES | NRP1-CendR mod | DAGLB inh | CTSL1 counter | MT1-MMP act inh | UCH37 DUB inh | UCH37 reconfirm
COc1ccc(COc2cc(-c3cccc(OC)c3)nc3ccc(NC(=O)c4ccc(C)cc4)cc23)cc1 | 8 | -12 | 1 | 1 | 3 | .
O=C1C(Cl)=C(Nc2ccc3cn[nH]c3c2)C(=O)c2ccccc21 | 22 | 13 | 28* | -17 | 46* | 13
c1ccc(SCCc2ccncc2)cc1 | 2 | -4 | 0 | -2 | 4 | .
C=Cc1c(C)c2cc3[nH]c(cc4nc(cc5nc(cc1[nH]2)C(C)=C5CCC(=O)O)C(CCC(=O)O)=C4C)c(C)c3C=C | 20*! | 4 | 4 | 18 | 47*! | 100*
CCOC(=O)c1cnc2c(ccc3ccccc32)c1NCCO | -13 | -2 | 3 | 3 | -21 | .
C(C#CCCCCCCCCC[n+]1ccccc1)#CCCCCCCCCC[n+]1ccccc1 | -3 | 2 | -11 | -23 | 34* | 69*
O=C(NN=Cc1cccc([N+](=O)[O-])c1)c1ccc(COc2ccccc2-c2ccccc2)cc1 | . | . | . | . | 6 | .
Cc1ccc(/C=C/c2ccc(N(C)C)cc2)[n+](C)c1 | -213 | -5 | 2 | -126 | 27* | 30
